# Bioassay records: PubChem, several laboratories
# FAK inh: FAK kinase inhibitors, primary screen, biochemical. biochemical FAK kinase activity assay. inhibition, %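 (tested at 7 µM)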. 0.84% of 97,000 active; in the data active means inhibition above about 19%
# PLK1 kinase inh: human PLK1 kinase inhibitors, primary screen, biochemical, TR-FRET. recombinant PLK1 kinase, TR-FRET peptide phosphorylation. 0.53% of 97,000 active. inhibition, % at 10 µM. Serine/threonine-protein kinase PLK1 (Homo sapiens), P53350. AID 619, 2007;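 active means inhibition of 50% or more in the single-concentration screen; inactive means inhibition below 50%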
# F-actin modifier: modifiers of F-actin cytoskeleton organization, primary screen, imaging, HUVEC, phalloidin staining, high-content imaging. HUVEC TNFa F-actin phalloidin imaging. inhibition, % at 2 µM. 0.18% of 91,000 active;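 active means inhibition above the batch mean plus 3 SD and confirmed as a hit by visual image inspection, cut at about 30% in these data, passing the limit was not always enough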
# E-sel TNF inh: E-selectin induction blockers in HUVEC – imaging, immunofluorescence, high content, primary screen; 0.71% of 120,000 active; HUVEC TNFa-induced E-selectin immunofluorescence; inhibition, % at 2 µM;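 active means inhibition above the batch mean plus 3 SD, and confirmed as a hit on visual image review, cut at about 43% in these data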
# PLK1 PBD inh: Plk1 polo box domain binding inhibitors, primary screen, biochemical, fluorescence polarization; Serine/threonine-protein kinase PLK1 (Homo sapiens), P53350; Plk1 PBD phosphopeptide binding; inhibition, %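 (tested at about 20 µM)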; 0.13% of 97,000 active; AID 693, 2007; in the data active means inhibition above about 34%, passing the limit was not always enough
# HIV Rev-RRE inh: HIV-1 Rev-RRE binding inhibitors, primary screen, biochemical, FRET, protein-RNA interaction. AID 704, 2007. P05866. 0.79% of 97,000 active. inhibition, % at 8 µM. Rev peptide-RRE RNA binding;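 active means inhibition above the screen-wide mean plus 3 SD, cut at about 35% in these data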
#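 Test system: labelled RRE RNA duplex and labelled Rev peptide. Times: 5 min compound–RNA preincubation, then 15 min with peptide, 25 °C. Doses: single-dose 8 µM. Measured by: FRET, excitation 480 nm, emission 540 nm donor and 671 nm acceptor. Measure: % inhibition of FRET ratio versus controls.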
# Hits are given with their value; i = inactive; nt = not tested or not shown; [ ] = another dose, or the depositor's remark. Only some compounds are listed: those with a hit (about 2.2% of all), similar ones and a draw of the others.
SMILES,FAK inh,PLK1 kinase inh,F-actin modifier,E-sel TNF inh,PLK1 PBD inh,HIV Rev-RRE inh
COc1ccc(C2CC(O)(C(C)(C)O)NO2)cc1 (stereo unspecified),i,i,nt,47,i,i
Cc1oc2c(C)c(O)ccc2c(=O)c1-c1cnn(-c2ccccc2)c1,i,i,i,59.2,i,i
CCOC(=O)C1CCN(c2ncnc3c2cnn3-c2ccccc2)CC1,i,i,i,i,i,i
COc1ccc(CNC(=O)c2ccc(NC(=O)CC3SC(N4CCCC4)=NC3=O)cc2)cc1 (stereo unspecified),i,i,i,i,i,i
O=C(CCCOc1ccc(Cl)cc1Cl)N/N=C/c1cccc([N+](=O)[O-])c1,nt,nt,nt,i,nt,nt
CSc1cccc(NC(=O)C2CCN(S(=O)(=O)c3ccc(F)cc3)CC2)c1,i,i,i,i,i,i
Cc1nc(-c2cccnc2)sc1C(=O)Nc1ccc(Cl)cc1,i,i,i,i,i,i
COc1ccc(-c2n[nH]c(C)c2-c2ccc(Cl)cc2)c(O)c1,i,i,i,i,i,i
Cc1ccc(OCC(=O)Nc2ccc(S(=O)(=O)Nc3onc(C)c3C)cc2)cc1,i,i,i,i,i,i
CCCCCn1nc(-c2ccccc2)c2nc3ccccc3nc21,i,i,i,i,i,90.0[fluorescence artefact?]
O=C(NCCSc1c[nH]c2ccccc12)c1ccc2c(c1)OCO2,nt,nt,nt,i,nt,nt
CN(C)c1ccc(/C=C/c2ccncc2)cc1,i,i,i,i,i,72.5
O=C(CSc1nnc(NC(=O)c2ccccc2Cl)s1)Nc1ccc2c(c1)oc1ccccc12,nt,nt,nt,i,nt,nt
CS(=O)(=O)c1ccc(C(=O)OCc2nnc(-c3ccc(Cl)cc3)o2)cc1[N+](=O)[O-],nt,nt,nt,i,nt,nt
CCOC(=O)N1CCC(N2CCN(S(=O)(=O)c3ccc(NC(C)=O)cc3)CC2)CC1,i,i,i,99.6,i,i
Cc1cccc(Cn2c(N3CCc4ccccc4C3)nc3c2c(=O)[nH]c(=O)n3C)c1,i,i,i,i,i,i
COc1cccc(Nc2ncccc2C(=O)NCc2ccccc2)c1,i,i,i,i,i,52.4
CCOc1ccc(N(CC(=O)NC(C)CC)S(=O)(=O)c2c(C)noc2C)cc1 (stereo unspecified),i,63,nt,nt,i,i
Cc1noc(C(=O)N2CC3(C)CC2CC(C)(C)C3)c1Cl (stereo unspecified),i,69.8,nt,nt,i,i
CCOC(=O)Cc1csc(NC(=O)c2sc3nc4c(C)cc(C)cc4cc3c2N)n1,i,i,i,i,i,107.5[fluorescence artefact?]
O=C(COC(=O)c1cccnc1Cl)Nc1nc(-c2ccccc2)cs1,nt,nt,nt,i,nt,nt
CCCCNC(=O)c1onc(CSc2ccc(Cl)cc2)c1C(=O)O,i,i,i,i,i,i
CCc1ccc(C2C(C#N)=C(N)SC(N)=C2C#N)cc1,i,i,i,nt,i,41.2
COC(=O)C1=C(N)Oc2cc(C)n(CC3CCCO3)c(=O)c2C1c1ccccc1OC (stereo unspecified),i,i,i,i,i,i
O=c1oc2ccc3ccccc3c2cc1-c1nnc(-c2ccccc2)o1,i,i,i,i,i,i
SMILES,FAK inh,PLK1 kinase inh,F-actin modifier,E-sel TNF inh,PLK1 PBD inh,HIV Rev-RRE inh
COC(=O)c1cn(CC(=O)Nc2ccc(F)cc2)c2ccccc12,nt,nt,nt,i,nt,nt
COc1ccccc1NC(=O)CSc1nc2n[nH]c(C)c2c(=N)n1-c1ccccc1Cl,20.6,i,i,i,i,i
CC(NCc1ccc(F)cc1)C(=O)NC1CCCCC1 (stereo unspecified),nt,nt,nt,i,nt,nt
OCC1(CCOc2ccccc2)CCN(Cc2nc3ccc(F)cc3[nH]2)CC1,nt,nt,nt,i,nt,nt
COC(=O)c1ccccc1NC(=S)N(Cc1ccc2c(c1)OCO2)Cc1cc2ccc(OC)cc2[nH]c1=O,nt,nt,nt,i,nt,nt
Oc1c(C=Nc2cccc3cccnc23)sc2ccccc12,i,i,i,i,i,133.3[fluorescence artefact?]
N#C/C(=C\c1ccc(-c2cccc([N+](=O)[O-])c2)o1)c1nnc(N2CCOCC2)n1-c1ccccc1,nt,nt,nt,i,nt,nt
CCN1CCCC1CNC1=NCCCCC1 (stereo unspecified),i,i,i,71,i,i
CCc1ccc2[nH]c(=O)c(CN(Cc3ccc4c(c3)OCO4)C(=O)c3ccco3)cc2c1,i,i,i,i,i,i
Cc1cc(C)n2nc3nc4c(cc3c2n1)CCCC4,i,i,i,i,i,76.4
COc1ccccc1C1/C(=C(/O)c2ccc(C)cc2)C(=O)C(=O)N1CCN1CCOCC1 (stereo unspecified),nt,nt,nt,70,nt,nt
COc1ccc(N=CC2=C(Nc3ccc(OC)cc3)c3c(C)nn(-c4ccccn4)c3CC2)cc1,20.3,i,i,i,i,87.0[fluorescence artefact?]
CCCc1cc(SCC(=O)Nc2c(C)n(C)n(-c3ccccc3)c2=O)n2c(nc3ccccc32)c1C#N,i,i,i,i,i,40.8
COc1ccc(CCNC(=O)C(=O)NCc2ccc(C)cc2)cc1OC,i,i,i,50.2,i,i
COc1ccc2oc3cc(C)[n+]([O-])c(-c4ccc(C)cc4)c3c2c1,nt,nt,nt,i,nt,nt
COc1ccc(CCNC(=S)NC2CCN(Cc3ccccc3)CC2)cc1,nt,nt,nt,i,nt,nt
COc1ccc2[nH]c(=O)c(CN(Cc3ccc4c(c3)OCO4)C(C)=O)cc2c1,i,i,36.1,i,i,i
CC(=O)Cn1c(N2CCC(Cc3ccccc3)CC2)nc2c1c(=O)[nH]c(=O)n2C,i,i,31.3,nt,i,i
O=S(=O)(Nc1nc2ccccc2[nH]1)c1ccc(Cl)cc1,i,60.9,i,i,i,i
O=C(OCC#CCSc1nnc(-c2ccncc2)o1)c1cccs1,i,54,nt,i,i,i
O=C(N/N=C/c1ccc(N2CCOCC2)cc1)c1ccccc1OCCOc1ccccc1,nt,nt,nt,i,nt,nt
O=C1/C(=C/c2ccccc2)Nc2ccccc21,i,i,i,i,i,129[fluorescence artefact?]
O=C(Nc1nc(-c2ccncc2)cs1)c1ccc(S(=O)(=O)N2CCOCC2)cc1,i,i,i,63.0,i,i
C=CCNc1ncnc2c1[nH]c1ccc(C)cc12,25.1,i,i,i,i,i
CCCCc1ccc(CC2S/C(=C(\C#N)C(=O)N3CCOCC3)N(c3ccccc3)C2=O)cc1 (stereo unspecified),i,i,i,i,i,i
SMILES,FAK inh,PLK1 kinase inh,F-actin modifier,E-sel TNF inh,PLK1 PBD inh,HIV Rev-RRE inh
Nc1c(C(=O)Nc2ccccc2F)sc2nc(Cc3ccccc3)cc(C(F)(F)F)c12,i,i,i,i,i,82.2[fluorescence artefact?]
O=S(=O)(Nc1nc2ccccc2nc1NCc1ccco1)c1ccc(Cl)cc1,i,i,i,i,i,i
CCn1c(SCc2nc(CC(=O)Nc3ccccc3OC)no2)nnc1-c1cccs1,i,i,i,99.9,i,i
O=C(O)C(=O)/C(=C\c1ccccc1)c1ccc2ccccc2n1,i,i,i,90.6,i,77.7
CC(=O)c1cccc(NS(=O)(=O)N(C)C)c1,i,i,i,i,i,i
C=CCNC(=O)c1c(Cl)cccc1Cl,i,i,47,i,i,i
CCCSc1n[nH]c(NC(C)=O)n1,i,69,nt,nt,i,i
Cn1cc([N+](=O)[O-])c(C(=O)Nc2ccc(-c3nc4ccccc4[nH]3)cc2)n1,nt,nt,nt,i,nt,nt
COC(=O)c1c(C)[nH]c(C(=O)CSc2ncnc3sc(-c4ccccc4)cc23)c1C,nt,nt,nt,i,nt,nt
